Test system: MS2 coat protein
Assay: apparent Kd, MS2 coat protein; higher = weaker binding; RNA-MaP array; FMN 200 µM where present
Procedure, shortened: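 Apparent Kd: the median of filtered binding-curve fits from single clusters. Designs were transcribed on Illumina sequencing-chip clusters by stalled E. coli RNA polymerase and titrated with SNAP-549-labelled MS2 coat protein from 0.7 or 1.5 nM, doubling to 3 µM, in 100 mM Tris-HCl pH 7.5, 80 mM KCl, 4 mM MgCl2, BSA, DTT, yeast tRNA and Tween-20. Each series ran without and then with constant ligand, and green signal was normalised to red-channel RNA signal and control-cluster median Fmax.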

[1] = designed as: ON switch for flavin mononucleotide, no ligand
[2] = ligand present: flavin mononucleotide, designed as: ON switch for flavin mononucleotide
[3] = designed as: OFF switch for flavin mononucleotide, no ligand
[4] = ligand present: flavin mononucleotide, designed as: OFF switch for flavin mononucleotide

Sequence	apparent Kd [1] [nM]	apparent Kd [2] [nM]	apparent Kd [3] [nM]	apparent Kd [4] [nM]
AAUUAAUUAAUACAUGAGGAUCACCCAUGUAAUUAUUAGAUCUAGGAUAUCAGCUCGAAUAGAGCUGAGAAGGAGAUCACAUGU	19.4	15	–	–
AAGAAGUCAGGAUAUGCUGCUCGUCACUUGCGUGAUGAGUAGCAGAAGGGACAUGAGGAUCACCCAUGUAAAGC	–	–	44	52.4
ACUUGACAUGAGGAUCACCCAUGUCAGGAUAUAGUAGGACAAAUAAAUAAAAGUUCUACUAGAAGGGACUUGGG	–	–	25.1	45.3
AUUAAUUAAUUAAUACAUGAGGAUCACCCAUGUAAUAAGAUCAAGGAUAUCAGCUCGUUUAGAGCUGAGAAGGUGAUCACAUGU	617	214	–	–
CGAUGUUAUGUCAGGAUAUGCGUUGCGAAAGCAAUGCAGAAGGGACAUGAGGAUCACCCAUGUCCUAACCAUCG	–	–	12.3	25.1
GCAGCGCCUGACAUGAGGAUCACCCAUGUUAGAUUGUUAAGUCAGGAUAUAGUCUAGAAACUAGACUAGAAGGGAUAUGCUGCU	15	8.03	–	–
GCUUGUGAAGGAUAUACUGGCGGCGUGCGCUCGAAGCACGCACAUGAGGAUCACCCAUGUAGAAGGUCAGGCGU	–	–	16.3	13.8
GCUGGGUAGGCAGGAUAUCCUCGCGCAAACACAUGAGGAUCACCCAUGUACACAAAACGUGAUAUGGAGAAGGGCCGACCCACA	22.4	5.72	–	–
GCCUCACAUGAGGAUCACCCAUGUCAGGAUAUAGGAGGCGGUAGAAAUCCUACCGCCGCUAGAAGGGACUGGCA	–	–	42.8	90.7
AGAAAACAUGAGGAUCACCCAUGUGAGGAUAUCGAUGUCCAAGUCCGGGUGCGGGACUCGAGAAGGCACUUGGG	–	–	55.9	55
UUAUUUAUGCAAGGAUAUCAAUUAUAUUGACGUCCUACAUGAGGAUCACCCAUGUUUAGUUUUUUUGAGAAGGUGCAUUGUCUG	64.8	59.7	–	–
GCCUGGACAGAGAAGGGCUACUCCAACCACAUGAGGAUCACCCAUGUUAGCAGGAUAUCUGGCAGGGCAUCCUCAAUUAUUAAA	91.6	19.8	–	–
CUCCUACAUGAGGAUCACCCAUGUCAGGAUAUCUCAGUGGCGCCUAAAUGUGCCACCCAGAGAAGGGACGUGCA	–	–	11.6	15.3
ACGGUGGUCACAGGAUAUCCGGCACGCGUGCCCGGAGAAGGGUGACUCAGAACCACAUGAGGAUCACCCAUGUGCCUUGCCGUA	186	37.1	–	–
AGUUACAGGAUAGGAUAUGGCGUGACAUGGCUGCCAGAAGGAUCCUCGGGAACAUGAGGAUCACCCAUGUGACCGUGUCGAGUC	126	170	–	–
UUUUAACAUGAGGAUCACCCAUGUGAGGAUAUCGAAAUUUAUAUUAAUAUUUAUAUUACGAGAAGGCACAUUUU	–	–	81.6	82.4
AGUCAUGUCCGAGGAUAUGAUGCCGGUUUCUGCAAGCCAACGCGCCCGGCCUCAGAAGGCGGACAUGAGGAUCACCCAUGUAUC	–	–	64.9	12.2
UUUUUGUGAGGAUAUUAGUAGUAAAUGAAUAAAAUUAUUACUGAGAAGGCACAUGAGGAUCACCCAUGUUCCUU	–	–	15.1	71.8
UUUUACGCAGGAUAUACAUUUUUUUUAUUAUCCUCAUUAUUACAUGAGGAUCACCCAUGUAGAAGGGCGAUUUU	–	–	75.7	99.7
GGAUAUGUCGUCUACAUGAGGAUCACCCAUGUCGAUAGACAUGAGGAUAUUGAUAAGAAUUGUAUCGAGAAGGUAUGUAGGUCC	19.3	26.7	–	–
UUUUUAUUUAUAGGAUAUGGAAACAUGAGGAUCACCCAUGUAUGAUAAGAUAAAUUAUGAUGUGGCCAGAAGGAUAUUAUUUUU	31.3	43.7	–	–
CCGGCUUAGUAGGAUAUAGGAGUCGAUAGACACCUAGAAGGACUAACAUGAGGAUCACCCAUGUGUCCUACCGG	–	–	14.3	29.3
AAUGUGUCAGGAUAUUGUUAGUUUAGUUGUUUGUAUUAGUUCGAGAAGGGACAUGAGGAUCACCCAUGUUGUUA	–	–	36.4	29.1
AAUGUGUGUCGAGGAUAUAUAACAUGACAACAAACACAUACAUGAGGAUCACCCAUGUCCCAUGUAUAGAAGGCGAUAUAUAUA	310	1120	–	–
AUACUCAUGUAAGGAUAUGCAGCCGAACCGGCUGCAGAAGGUACUAUAAUACAUGAGGAUCACCCAUGUCAAAAUAAAAUAGUU	52	21.5	–	–
UCGAUGCUAGGAUAUACUAAUACAACUACUGAAGUGUCUUCACAUGAGGAUCACCCAUGUAGAAGGAGCAUAUA	–	–	59.5	46.8
UUCCAACGAGGAUAUCGAUGGUGGAACAUGAGGAUCACCCAUGUAUGAGAUAGUGUAGUUCGAGAAGGCGUUCAGU	–	–	58	32.3
AGGGAGUUAGGAUAUGCUGCUCGUCACUUGCGUGAUGAGUAGCAGAAGGGACAUGAGGAUCACCCAUGUAAAGA	–	–	42.1	24.7
